Reference: article PMC4115637 (Pharmacology Research & Perspectives, 2014)
Changes are numbered by the printed parent chain.

Experiments:
Assay type in all cases: cell-based
[1] = biological target: T1, human TRPV3 (Homo sapiens, UniProt Q8NET8); assay: Calcium flux in TRPV3 overexpressing HEK-293 cells; conditions: HEK-293 cells overexpressing TRPV3
T1 sequence (Q8NET8 1-790): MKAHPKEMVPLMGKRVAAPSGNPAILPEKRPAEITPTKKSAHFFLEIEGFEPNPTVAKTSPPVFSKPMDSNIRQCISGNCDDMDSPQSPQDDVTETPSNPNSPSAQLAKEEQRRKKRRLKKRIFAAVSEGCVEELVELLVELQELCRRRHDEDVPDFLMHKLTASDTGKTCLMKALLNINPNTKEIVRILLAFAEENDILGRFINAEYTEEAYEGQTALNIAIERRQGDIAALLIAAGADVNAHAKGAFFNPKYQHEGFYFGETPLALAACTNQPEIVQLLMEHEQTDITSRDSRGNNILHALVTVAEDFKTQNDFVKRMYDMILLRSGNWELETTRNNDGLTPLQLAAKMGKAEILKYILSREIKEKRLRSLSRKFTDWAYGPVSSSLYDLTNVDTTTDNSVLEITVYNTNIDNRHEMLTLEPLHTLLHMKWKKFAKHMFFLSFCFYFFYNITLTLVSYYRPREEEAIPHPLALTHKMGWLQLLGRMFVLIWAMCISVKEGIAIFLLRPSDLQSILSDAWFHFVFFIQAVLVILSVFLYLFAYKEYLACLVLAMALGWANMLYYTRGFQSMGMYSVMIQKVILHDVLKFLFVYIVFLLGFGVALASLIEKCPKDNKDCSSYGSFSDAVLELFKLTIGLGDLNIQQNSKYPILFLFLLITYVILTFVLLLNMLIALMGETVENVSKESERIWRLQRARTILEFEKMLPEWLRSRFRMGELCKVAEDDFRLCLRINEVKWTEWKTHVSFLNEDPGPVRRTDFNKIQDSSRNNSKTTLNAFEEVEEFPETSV

[2] = biological target: T2, TRPV3-H426N (Homo sapiens, UniProt Q8NET8, H426N); assay: Calcium flux in HEK-293 cells transiently transfected with TRPV3-H426N
T2 sequence (Q8NET8 1-790 H426N): T1 sequence (Q8NET8 1-790) with H426N

[3] = biological target: human TRPV1 (Homo sapiens, UniProt Q8NER1); assay: Calcium flux in HEK-293 cells overexpressing TRPV1; conditions: concentrations up to 1 mmol/L
[4] = biological target: T3, TRPV3-R696K (Homo sapiens, UniProt Q8NET8, R696K); assay: Calcium flux in HEK-293 cells transiently transfected with TRPV3-R696K; conditions: 100 μmol/L carvacrol, 100 μmol/L 2-APB, 100 and 200 μmol/L drofenine
T3 sequence (Q8NET8 1-790 R696K): T1 sequence (Q8NET8 1-790) with R696K

[5] = biological target: T1, human TRPV3; assay: Whole-cell recordings in TRPV3-overexpressing HEK-293 cells; conditions: 250 μmol/L, 500 μmol/L, 1 mmol/L; negative holding potential
Summary of the method: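 HEK-293 cells stably overexpressing human TRPV3 were plated on concanavalin A-coated coverslips and used within 24 h. Whole-cell voltage clamp at −60 or −70 mV with 3–5 MΩ pipettes. External saline: NaCl/KCl/MgCl2/HEPES/glucose/2 mmol/L CaCl2, pH 7.4. CsCl/EGTA internal, pH 7.3. Test compound was perfused or injected, with a fresh cell for each recording. Peak versus basal inward current was compared by one-tailed paired t-test.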

[6] = biological target: T4, TRPV3 in HaCaT cells (Homo sapiens, UniProt Q8NET8); assay: Calcium flux in HaCaT cells
T4 sequence (Q8NET8 1-790): T1 sequence (Q8NET8 1-790)

[7] = biological target: human TRPM8 (Homo sapiens, UniProt Q7Z2W7); assay: Calcium flux in HEK-293 cells overexpressing TRPM8; conditions: concentrations up to 1 mmol/L
[8] = biological target: human TRPV4 (Homo sapiens, UniProt Q9HBA0); assay: Calcium flux in HEK-293 cells overexpressing TRPV4; conditions: concentrations up to 1 mmol/L
Chain of human TRPV4 (Q9HBA0 whole entry): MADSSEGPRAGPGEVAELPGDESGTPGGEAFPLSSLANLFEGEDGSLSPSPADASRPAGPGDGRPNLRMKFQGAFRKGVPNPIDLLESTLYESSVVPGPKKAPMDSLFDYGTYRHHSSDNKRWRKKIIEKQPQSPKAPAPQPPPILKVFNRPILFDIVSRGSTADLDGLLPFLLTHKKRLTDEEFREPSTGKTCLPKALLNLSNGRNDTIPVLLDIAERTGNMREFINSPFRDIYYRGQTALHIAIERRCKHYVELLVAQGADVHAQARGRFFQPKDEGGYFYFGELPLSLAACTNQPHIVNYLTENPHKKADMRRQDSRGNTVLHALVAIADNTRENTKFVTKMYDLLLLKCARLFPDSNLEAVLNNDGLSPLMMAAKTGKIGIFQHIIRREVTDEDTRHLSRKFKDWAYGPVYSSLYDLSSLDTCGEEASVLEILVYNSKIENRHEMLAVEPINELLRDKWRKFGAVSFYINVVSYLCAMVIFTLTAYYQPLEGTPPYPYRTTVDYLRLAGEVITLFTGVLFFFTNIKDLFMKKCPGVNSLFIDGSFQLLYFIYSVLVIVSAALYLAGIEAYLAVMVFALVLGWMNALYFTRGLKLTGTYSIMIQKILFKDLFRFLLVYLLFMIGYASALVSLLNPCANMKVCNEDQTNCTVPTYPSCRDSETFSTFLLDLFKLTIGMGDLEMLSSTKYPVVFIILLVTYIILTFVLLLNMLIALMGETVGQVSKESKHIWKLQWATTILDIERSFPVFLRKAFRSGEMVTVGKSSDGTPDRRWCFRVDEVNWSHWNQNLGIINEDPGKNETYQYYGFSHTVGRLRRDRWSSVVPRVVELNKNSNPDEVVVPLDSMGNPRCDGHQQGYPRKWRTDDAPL

Chain of human TRPM8 (Q7Z2W7 whole entry): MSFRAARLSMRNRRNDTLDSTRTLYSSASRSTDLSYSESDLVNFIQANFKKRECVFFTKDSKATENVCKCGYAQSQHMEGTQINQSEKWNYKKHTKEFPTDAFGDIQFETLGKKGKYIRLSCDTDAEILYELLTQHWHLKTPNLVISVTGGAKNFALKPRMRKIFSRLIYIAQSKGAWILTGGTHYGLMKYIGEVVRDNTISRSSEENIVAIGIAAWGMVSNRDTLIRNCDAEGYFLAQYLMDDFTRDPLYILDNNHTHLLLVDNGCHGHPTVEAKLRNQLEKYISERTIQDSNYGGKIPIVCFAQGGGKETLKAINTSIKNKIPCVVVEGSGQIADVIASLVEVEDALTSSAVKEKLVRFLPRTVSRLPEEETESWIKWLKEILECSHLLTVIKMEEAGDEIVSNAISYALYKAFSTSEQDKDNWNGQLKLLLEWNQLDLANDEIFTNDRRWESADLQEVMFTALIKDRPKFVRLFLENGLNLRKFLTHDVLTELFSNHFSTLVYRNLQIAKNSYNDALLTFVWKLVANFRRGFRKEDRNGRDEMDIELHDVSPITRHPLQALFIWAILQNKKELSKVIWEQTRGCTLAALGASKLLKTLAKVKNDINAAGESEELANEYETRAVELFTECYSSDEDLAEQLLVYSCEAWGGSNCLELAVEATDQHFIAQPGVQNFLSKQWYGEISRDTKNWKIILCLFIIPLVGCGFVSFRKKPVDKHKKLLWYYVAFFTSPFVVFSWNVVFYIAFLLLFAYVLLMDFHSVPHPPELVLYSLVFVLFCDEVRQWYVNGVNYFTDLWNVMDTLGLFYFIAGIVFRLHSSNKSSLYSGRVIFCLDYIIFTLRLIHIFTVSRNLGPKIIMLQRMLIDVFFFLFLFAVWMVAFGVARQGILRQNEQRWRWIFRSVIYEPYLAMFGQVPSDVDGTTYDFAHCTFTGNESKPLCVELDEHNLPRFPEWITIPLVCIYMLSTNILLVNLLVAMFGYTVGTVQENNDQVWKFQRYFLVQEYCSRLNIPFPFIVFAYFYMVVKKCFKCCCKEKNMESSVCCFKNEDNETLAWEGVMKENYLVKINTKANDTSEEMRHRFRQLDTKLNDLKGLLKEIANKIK
Chain of human TRPV1 (Q8NER1 whole entry): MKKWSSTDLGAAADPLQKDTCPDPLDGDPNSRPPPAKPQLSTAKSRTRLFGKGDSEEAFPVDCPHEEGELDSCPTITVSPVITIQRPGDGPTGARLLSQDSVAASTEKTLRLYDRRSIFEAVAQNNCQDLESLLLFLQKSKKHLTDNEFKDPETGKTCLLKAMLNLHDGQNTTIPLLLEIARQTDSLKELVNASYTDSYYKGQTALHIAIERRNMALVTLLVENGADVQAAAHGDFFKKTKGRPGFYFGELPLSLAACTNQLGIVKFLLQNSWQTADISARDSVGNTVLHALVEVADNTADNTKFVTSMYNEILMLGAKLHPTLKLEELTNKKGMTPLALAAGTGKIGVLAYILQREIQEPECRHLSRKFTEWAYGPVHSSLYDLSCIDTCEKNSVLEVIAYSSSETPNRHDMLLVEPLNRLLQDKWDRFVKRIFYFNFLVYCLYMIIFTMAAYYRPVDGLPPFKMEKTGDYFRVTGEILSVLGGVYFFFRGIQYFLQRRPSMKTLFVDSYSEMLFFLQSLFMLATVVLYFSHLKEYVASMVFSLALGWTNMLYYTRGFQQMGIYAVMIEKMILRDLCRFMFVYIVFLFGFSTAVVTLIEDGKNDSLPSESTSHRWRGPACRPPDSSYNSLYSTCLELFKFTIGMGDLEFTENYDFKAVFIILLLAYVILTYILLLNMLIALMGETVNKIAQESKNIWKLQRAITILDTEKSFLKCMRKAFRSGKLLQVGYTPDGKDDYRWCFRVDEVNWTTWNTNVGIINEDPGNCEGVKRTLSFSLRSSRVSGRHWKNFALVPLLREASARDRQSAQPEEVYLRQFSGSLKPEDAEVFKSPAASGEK

lowest concentration with detectable change in TRPV3 activity [1]: ~30 µmol/L | calcium flux in TRPV3-H426N relative to TRPV3-WT ([2]; agonist 100 μmol/L): reduced activation relative to TRPV3-WT | calcium flux in TRPV3-H426N relative to TRPV3-WT ([2]; agonist 200 μmol/L): did not reduce TRPV3 activation | activation of TRPV1 [3]: not observed | calcium flux in TRPV3-R696K [4]: diminished-to-no-function | inward currents [5]: dose-dependently induced inward currents | EC50 [6]: 605 µM | maximum change in fluorescence relative to ionomycin ([6]; HaCaT cells): ~80% | activation of TRPM8 [7]: not observed | activation of TRPV4 [8]: not observed
Structure (SMILES): CCN(CC)CCOC(=O)C(c1ccccc1)C1CCCCC1 (stereo not shown) [drofenine]
